Measurements: ChEMBL document CHEMBL1134794, “Discovery of inhibitors of cell adhesion molecule expression in human endothelial cells. 1. Selective inhibition of ICAM-1 and E-selectin expression” (J Med Chem, 2001)
In brackets after ≈: the same amount, converted by molar mass.

Legend:
[1] = In vitro cellular toxicity against human umbilical vein endothelial cells (HUVEC) in MTS assay; format: cell-based
[2] = Aqueous solubility was determined at pH 7.4; format: physicochemical; details: buffer
Method in brief: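 Solubility determined in 0.05 M NaH₂PO₄ buffer at pH 7.4.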

[3] = Half-life was measured in rat; format: ADME, organism-based; details: in vivo
Method in brief: (§1)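 Rats given a single oral dose of 5 mg/kg, no intravenous arm. Plasma drug concentrations followed over time and analysed by HPLC. Values are means (±SEM, n=3).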

[4] = Mean plasma concentration measured in rat; format: ADME, organism-based; method in brief: as §1
[5] = Area under curve against time (0-8 hr) in rat; format: ADME, organism-based; parameters: time < 8 hr; details: in vivo; method in brief: as §1
[6] = Maximum time taken to reach mean plasma concentration, measured in rat; format: ADME, organism-based; method in brief: as §1

SMILES | IC50 [1] [µM] | other results
NC(=O)c1cc2c(Sc3ccccn3)cncc2s1 | > 100 | –
CCc1cc2c(SCc3ccccc3)ncnc2s1 | > 100 | –
Cc1ccc(Sc2cncc3sc(C(=N)S)cc23)cc1 | 51 | –
Cc1ccc(Sc2cncc3sccc23)cc1 | 5.8 | –
Cc1ccc(Sc2cncc3sc(C(N)=O)cc23)cc1C | > 100 | –
CCc1cc2c(Sc3nnc(C)s3)ncnc2s1 | 51 | –
Cc1ccc(Sc2cncc3sc(C(N)=O)cc23)cc1 | 152 | solubility [2]: 400 µg/mL (≈ 1330 µM); half-life [3]: 60 min; Cmax [4]: 78 ng/mL; AUC at 8 h [5]: 131 ng·h/mL; Tmax [6]: 15 min
Cc1ccc(Sc2ccnc3sc(C(N)=O)cc23)cc1 | 44 | –
CCc1cc2c(Cl)ncnc2s1 | > 100 | –
Cc1cccc(Sc2cncc3sc(C(N)=O)cc23)c1 | 96 | –
Cc1ccc(Sc2cncc3sc(C(=O)NN)cc23)cc1 | 82 | –
CCc1cc2c(O)ncnc2s1 | > 100 | –
CCc1cc2c(Sc3nnc(N)s3)ncnc2s1 | 95 | –
Cc1ccc(Sc2cncc3sc(/C=N/OCC(=O)O)cc23)cc1 | 84 | –
Cc1ccc([S+]([O-])c2cncc3sc(C(N)=O)cc23)cc1 (centres undefined) | – | Cmax [4]: 476 ng/mL; AUC at 8 h [5]: 1240 ng·h/mL; Tmax [6]: 25.2 min
Cc1ccc(Sc2cncc3sc(C(=O)O)cc23)cc1 | – | Cmax [4]: 751 ng/mL; AUC at 8 h [5]: 2950 ng·h/mL; Tmax [6]: 19.8 min
CCc1cc2c(NCc3ccccc3)ncnc2s1 | 72 | –
NC(=O)c1cc2c(Sc3ccc(C(F)(F)F)cc3)cncc2s1 | 95 | –
Cc1ccc(Sc2cncc3sc(C(=O)NCCCN4CCOCC4)cc23)cc1 | 68 | –
Cc1ccc(Sc2cncc3sc(C(N)=O)cc23)c(C)c1 | > 10 | –
